Active and inactive are the calls of the source. No cut-off for these calls is given here.

Here are results for 41 molecules from ChEMBL document CHEMBL3259780, “3-Substituted-N-(4-hydroxynaphthalen-1-yl)arylsulfonamides as a novel class of selective Mcl-1 inhibitors: structure-based design, synthesis, SAR, and biological evaluation” (J Med Chem, 2014).

In assay [1] the target is T1, Induced myeloid leukemia cell differentiation protein Mcl-1 (Homo sapiens, UniProt Q07820). Description: Binding affinity to His-tagged MCL1 (171 to 327) (unknown origin) expressed in Escherichia coli BL21(DE3) assessed as inhibition of MCL1-N-terminal biotin-labeled BIM BH3 peptide interaction after 30 mins by surface plasmon resonance analysis. A general note: In SPR one partner is held on a chip, and binding of the other changes the refractive index at the surface.
T1 sequence (Q07820 whole entry): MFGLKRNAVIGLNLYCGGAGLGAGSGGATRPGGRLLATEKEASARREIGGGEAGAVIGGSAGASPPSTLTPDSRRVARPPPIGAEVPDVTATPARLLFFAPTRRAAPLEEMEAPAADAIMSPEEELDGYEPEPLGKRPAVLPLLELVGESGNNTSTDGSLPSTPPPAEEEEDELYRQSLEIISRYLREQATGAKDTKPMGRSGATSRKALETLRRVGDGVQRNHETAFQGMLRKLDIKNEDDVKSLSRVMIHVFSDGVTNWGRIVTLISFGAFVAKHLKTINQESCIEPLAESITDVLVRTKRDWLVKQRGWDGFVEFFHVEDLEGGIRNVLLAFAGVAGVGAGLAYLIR

Assay [2] deals with T1, Induced myeloid leukemia cell differentiation protein Mcl-1. Description: Displacement of Flu-BID/FAM-BID from His-tagged MCL1 (171 to 327) (unknown origin) expressed in Escherichia coli BL21(DE3) after 3 hrs by fluorescence polarization assay. On the technique in general: Fluorescence polarisation rises when a labelled molecule tumbles more slowly, as on binding a larger partner.

Assay [3] deals with T2, Apoptosis regulator Bcl-2 (Homo sapiens, UniProt P10415). Description: Inhibition of BCL2 (unknown origin) overexpressed in E-mu-myc transgenic mouse lymphoma cells assessed as induction of cell death after 15 to 18 hrs by flow cytometric analysis. The assay is classed as cell-based. In outline: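 Eμ-myc transgenic mouse lymphoma cells retrovirally transduced to overexpress Mcl-1 or Bcl-2, seeded at 0.5 × 10^6 cells/well. Cells were treated at varying concentrations for 15–18 h and stained with violet LIVE/DEAD fixable dead-cell dye. Percent stained (dead) cells was measured by flow cytometry. Means ± SEM from 3–7 independent experiments.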
T2 sequence (P10415 whole entry): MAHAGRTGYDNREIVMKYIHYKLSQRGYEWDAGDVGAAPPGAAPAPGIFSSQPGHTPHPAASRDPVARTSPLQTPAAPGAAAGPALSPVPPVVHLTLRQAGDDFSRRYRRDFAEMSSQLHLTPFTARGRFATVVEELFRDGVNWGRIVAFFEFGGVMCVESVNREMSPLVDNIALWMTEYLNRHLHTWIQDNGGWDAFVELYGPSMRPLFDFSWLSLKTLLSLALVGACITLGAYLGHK
For orientation: Flow cytometry measures light scatter and fluorescence of single cells or particles in a stream.

For assay [4], the system named is HL-60. Description: Cytotoxicity against human HL60 cells assessed as intracellular ATP level after 3 days by CellTiterGlo assay. It is filed as functional, cell-based. A digest of the protocol: (§1)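 Cells in RPMI 1640 with 10% FBS, plated at 0.5 × 10^6 cells/well and exposed to a range of compound concentrations for 3 days. Viability is read as intracellular ATP by CellTiter-Glo luminescence. Growth is expressed as percent of DMSO-treated cells, and IC50 is obtained by nonlinear regression.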

The subject of assay [5] is MV4-11. Description: Cytotoxicity against human MV4-11 cells assessed as intracellular ATP level after 3 days by CellTiterGlo assay. The assay is classed as functional, cell-based. A digest of the protocol: as §1
The subject of assay [6] is K562. Description: Cytotoxicity against human K562 cells assessed as intracellular ATP level after 3 days by CellTiterGlo assay. The assay is classed as functional, cell-based. A digest of the protocol: as §1
The target in assay [7] is T2, Apoptosis regulator Bcl-2. Description: Displacement of Flu-BID/FAM-BID from His-tagged BCL2 (1 to 202) (unknown origin) expressed in Escherichia coli BL21(DE3) after 3 hrs by fluorescence polarization assay.
Assay [8] deals with Bcl-2-like protein 1 (Homo sapiens, UniProt Q07817). Description: Displacement of Flu-BID/FAM-BID from His-tagged BCLX-L (1 to 209) (unknown origin) expressed in Escherichia coli BL21(DE3) after 3 hrs by fluorescence polarization assay.
Sequence of Bcl-2-like protein 1 (Q07817 whole entry): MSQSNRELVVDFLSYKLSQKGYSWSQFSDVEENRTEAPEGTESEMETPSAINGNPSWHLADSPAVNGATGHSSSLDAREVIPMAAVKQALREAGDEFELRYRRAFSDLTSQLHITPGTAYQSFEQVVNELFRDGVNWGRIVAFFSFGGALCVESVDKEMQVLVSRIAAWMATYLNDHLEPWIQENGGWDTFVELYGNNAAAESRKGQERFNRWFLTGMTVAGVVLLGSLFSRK
For assay [9], the system named is HL-60. Description: Induction of apoptosis in human HL60 cells after 20 hrs by annexin V-FITC and propidium iodide staining-based flow cytometric analysis. It is filed as functional, cell-based. A digest of the protocol:
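HL-60 cells at 0.5 × 10^6 cells/well were exposed to compounds at several concentrations for 20 h, then washed in PBS and stained with annexin-V FITC plus PI. Flow cytometry was run within 1 h. Annexin+/PI− counts as early apoptosis and double positive as late. Some runs included a 1 h pretreatment with 100 μM Z-VAD-FMK.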

Assay [10] is filed under the species Homo sapiens. Description: Selectivity ratio of Ki for His-tagged BCL2 (1 to 202) (unknown origin) to Ki for His-tagged MCL1 (171 to 327) (unknown origin). In outline: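 Buffer 100 mM potassium phosphate pH 7.5 with bovine gamma globulin, azide and 0.01% Triton X-100; 3 h at room temperature. IC50 fitted, then converted to Ki.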

The term IC50 denotes the midpoint of a concentration-inhibition curve. For the molecule `O=S(=O)(Nc1cc(CCCCO)c(O)c2ccccc12)c1ccc(Br)cc1`, the IC50 in assay [1] came out at 19.7 µM.

For orientation: Ki means the equilibrium dissociation constant of an inhibitor or competing ligand from its target. A low value points to tighter binding. `CCCCSc1cc(NS(=O)(=O)c2ccc(Br)cc2)c2ccccc2c1O` registered a Ki in [2] greater than 27 µM.

With `COc1c(CCCCO)cc(NS(=O)(=O)c2ccc(Br)cc2)c2ccccc12`, the inhibition constant (Ki) in [2] is greater than 27 µM. In assay [1], the IC50 was greater than 100 µM.

Take `COC(=O)CSc1cc(NS(=O)(=O)c2ccc(Br)cc2)c2ccccc2c1OC`: the inhibition constant Ki in assay [2] was greater than 27 µM. Besides, the IC50 in assay [1] is greater than 100 µM; in [4] (HL-60, 72 h), greater than 50 µM; in assay [5] (MV4-11, 72 h) it was greater than 50 µM; in assay [6] (K562, 72 h) it was greater than 50 µM. Further, the inhibition entry in assay [3] is “inactive”. The Activity result in assay [4], in assay [5] and in assay [6] was “Dose-dependent effect” throughout.

Consider `O=C(O)CSc1cc(NS(=O)(=O)c2ccc(Br)cc2)c2ccccc2c1O`, for which, in [1], the IC50 was found to be 2.4 µM. The inhibition constant Ki in assay [7] worked out at 23.8 µM; in [8], 33 µM. In addition, the Activity entry in [4], in [5] and in assay [6] was “Dose-dependent effect” throughout.

With `O=C(O)CSc1cc(NS(=O)(=O)Cc2ccc(Cl)cc2)c2ccccc2c1O`, in assay [1], the IC50 turned out to be 9.59 µM.

Take `O=C(O)CSc1cc(CNS(=O)(=O)c2ccccc2)c2ccccc2c1O`: affinity in assay [2] was put at a Ki of 64.8 µM. In assay [1], the IC50 came out at 30.2 µM.

In [2], `O=C(O)CSc1cc(NS(=O)(=O)c2ccc(Br)cc2)ccc1O` registered a Ki of 283 µM. Moreover, the IC50 in [1] was greater than 100 µM.

In the case of `COc1c(SCC(=O)O)cc(NS(=O)(=O)c2cccc(-c3ccccc3)c2)c2ccccc12`, the Ki in assay [2] worked out at 24.2 µM. In addition, the IC50 in assay [1] is 58.4 µM.

With `O=C(O)CCSc1cc(NS(=O)(=O)c2cccc3ccccc23)c2ccccc2c1O`, the Ki in assay [2] was greater than 27 µM. For the same molecule, in assay [1], the IC50 was 64.9 µM.

In assay [2], `O=C(O)CSc1cc(NS(=O)(=O)c2ccc(-c3ccc(F)cc3F)cc2)c2ccccc2c1O` returned an inhibition constant Ki of 0.24 µM. In assay [1], the IC50 turned out to be 0.92 µM.

For `CS(=O)(=O)Nc1cc(SCC(=O)O)c(O)c2ccccc12`, in assay [2], the Ki worked out at 74.9 µM. For the same molecule, the IC50 in [1] was greater than 100 µM.

As to `O=C(O)CSc1cc(NS(=O)(=O)c2ccc(F)cc2)c2ccccc2c1O`, the IC50 in [1] is 5.01 µM.

`COc1c(SCC(N)=O)cc(NS(=O)(=O)c2ccc(Br)cc2)c2ccccc12` displayed a Ki in assay [2] greater than 27 µM. Also, the IC50 in assay [1] is greater than 100 µM.

For the molecule `CCc1ccc(S(=O)(=O)Nc2cc(SCC(=O)O)c(O)c3ccccc23)cc1`, the IC50 in assay [1] came to 8.68 µM.

On to `O=C(O)CSc1cc(NS(=O)(=O)c2ccccc2)c2ccccc2c1O`, for which, in assay [1], the half-maximal inhibitory concentration (IC50) was 12.6 µM.

As for `O=S(=O)(Nc1ccc(O)c2ccccc12)c1ccccc1`, the inhibition constant (Ki) in [2] was greater than 27 µM.

Consider `CC(C)(C)c1ccc(S(=O)(=O)Nc2cc(SCC(=O)O)c(O)c3ccccc23)cc1`, for which the IC50 in [1] came to 8.73 µM.

In the case of `CC(=O)Oc1c(SCC(=O)O)cc(NS(=O)(=O)c2ccc(Br)cc2)c2ccccc12`, the affinity in assay [2] corresponds to a Ki of 34 µM. The concentration for half-maximal inhibition (IC50) in [1] is 26.8 µM.

As for `O=C(O)CSc1cc(NS(=O)(=O)c2cc3ccccc3s2)c2ccccc2c1O`, in assay [1], the IC50 stood at 7.5 µM.

In assay [2], `O=C(O)CSc1cc(NS(=O)(=O)N2CCN(c3ccccc3)CC2)c2ccccc2c1O` returned a Ki of 2.22 µM. For the same molecule, the IC50 in [1] amounted to 16.2 µM.

For the molecule `O=C(O)CSc1cc(NC(=O)Cc2ccccc2)c2ccccc2c1O`, in [2], affinity was put at a Ki of 59.4 µM. Moreover, in assay [1], the IC50 was determined as 63.8 µM.

With `O=C(O)CSc1cc(NS(=O)(=O)c2ccc(Oc3ccc(F)cc3)cc2)c2ccccc2c1O`, the Ki in [2] came out at 0.29 µM. Further, in assay [1], the IC50 turned out to be 0.9 µM.

For the molecule `O=C(O)CSc1cc(NS(=O)(=O)c2ccc(-c3ccc(Cl)cc3)cc2)c2ccccc2c1O`, the IC50 in assay [1] is 0.88 µM. This molecule showed a Ki in assay [7] of 6.11 µM. Besides, the inhibition entry in assay [3] was “inactive”. In addition, the Activity result in assay [4], in assay [5] and in [6] was “Dose-dependent effect” throughout.

On to `COC(=O)CSc1cc(NS(=O)(=O)c2ccc(Br)cc2)c2ccccc2c1O`, for which the IC50 in [1] worked out at 14.9 µM. Besides, the Activity result in [4], in assay [5] and in assay [6] was “Dose-dependent effect” each time.

Consider `O=C(O)CSc1cc(NS(=O)(=O)c2ccccc2Br)c2ccccc2c1O`, for which the IC50 in assay [1] was determined as 6.18 µM.

In assay [2], `O=S(=O)(Nc1cc(SCc2nnn[nH]2)c(O)c2ccccc12)c1ccc(Oc2ccccc2)cc1` came in with a Ki of 0.21 µM. In addition, the Activity result in assay [4], in assay [5], in assay [6] and in assay [9] was “Dose-dependent effect” throughout.

`NC(=O)CSc1cc(NS(=O)(=O)c2ccc(Br)cc2)c2ccccc2c1O`: in assay [1], the IC50 was 3.87 µM.

`COc1c(I)cc(C=O)c2ccccc12` returned a Ki in [8] greater than 15 µM. For the same molecule, the Ratio Ki in assay [10] was 16.

In the case of `O=C(O)CSc1cc(NS(=O)(=O)c2ccccc2-c2ccccc2)c2ccccc2c1O`, the IC50 in [1] turned out to be 9.9 µM. In addition, the figures for the Ki in assay [7] and in assay [8] were 23.8 µM and 48.2 µM, respectively.

With `O=C(O)CSc1cc(NC(=O)c2ccc(Br)cc2)c2ccccc2c1O`, the IC50 in assay [1] amounted to 45.1 µM.

`COc1ccc(S(=O)(=O)Nc2cc(SCC(=O)O)c(O)c3ccccc23)cc1` had a Ki in [2] of 9.31 µM. Moreover, the IC50 in assay [1] was 7.17 µM.

Take `O=C(O)CSc1cc(NS(=O)(=O)c2cccc(-c3ccccc3)c2)c2ccccc2c1O`: the IC50 in [1] was found to be 2.31 µM. Further, the figures for the Ki in [7] and in assay [8] were 7.85 µM and 15.1 µM, respectively. Besides, the Activity entry in assay [4], in [5] and in [6] was “Dose-dependent effect” throughout.

For `O=C(O)CSc1cc(NS(=O)(=O)c2ccc(Cl)cc2)c2ccccc2c1O`, the 50% inhibitory concentration (IC50) in assay [1] stood at 2.7 µM.

As to `O=C(O)CSc1cc(NS(=O)(=O)c2ccc(-c3ccccc3)cc2)c2ccccc2c1O`, the IC50 in assay [1] amounted to 2.03 µM. For the same molecule, the Ki in [7] turned out to be 8.82 µM; in assay [8], 8.05 µM. The Activity entry in assay [4], in assay [5] and in assay [6] was “Dose-dependent effect” throughout.

As to `O=S(=O)(Nc1cc(CCCO)c(O)c2ccccc12)c1ccc(Br)cc1`, in assay [2], the Ki was 3.79 µM. For the same molecule, the IC50 in [1] is 11 µM.

`O=S(=O)(Nc1cc(SCc2nnn[nH]2)c(O)c2ccccc12)c1ccc(Br)cc1` came in with a Ki in assay [2] of 1.01 µM. Besides, in assay [1], the IC50 was found to be 1.5 µM. For the same molecule, the Activity entry in [4], in assay [5] and in assay [6] was “Dose-dependent effect” throughout.

As for `O=C(O)CSc1cc(NS(=O)(=O)c2cccc(Br)c2)c2ccccc2c1O`, in assay [1], the IC50 was 9.68 µM.

For `O=C(O)CCSc1cc(NS(=O)(=O)c2ccc3ccccc3c2)c2ccccc2c1O`, the IC50 in [1] was found to be 5.03 µM.

Regarding `CC(C)c1ccc(S(=O)(=O)Nc2cc(SCC(=O)O)c(O)c3ccccc23)cc1`, the IC50 in [1] worked out at 4 µM.

In assay [2], `COc1c(SCC(=O)O)cc(NS(=O)(=O)c2ccc(-c3ccccc3)cc2)c2ccccc12` gave an inhibitory constant (Ki) of 20 µM. Besides, the IC50 in assay [1] is greater than 100 µM.
